These results are taken from ChEMBL document CHEMBL4138245, “Design and synthesis of novel quinacrine-[1,3]-thiazinan-4-one hybrids for their anti-breast cancer activity” (Eur J Med Chem, 2018).

SMILES strings stand for the structures. Activity calls are given as the source filed them. No cut-off for these calls is given here.

In data set [1] the test system is MDA-MB-468. Put plainly: Antiproliferative activity against human MDA-MB-468 cells after 48 hrs by SRB assay. Conditions: MDA-MB-468, 48 h. The class given is functional, cell-based. Put shortly: (§1)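 SRB assay: 5,000-10,000 cells/well plated, 24 h at 37 °C/5% CO2 before drug; seven concentrations from 100 μM down (two- to ten-fold serial dilutions, DMSO ≤0.1% final) for 48 h; TCA fixation (10% final, 60 min, 4 °C), 0.4% SRB in 1% acetic acid, solubilized in 10 mM Tris base, absorbance 515-564 nm; growth = (Ti−Tz)/(C−Tz)×100; IC50 from sigmoidal variable-slope fit; triplicates, ≥2 independent experiments.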
For orientation: In SRB staining, fixed cells bind dye roughly in proportion to their protein.

For data set [2], the system named is 184B5. Put plainly: Antiproliferative activity against human 184B5 cells after 48 hrs by SRB assay. The class given is cell-based. Conditions: 184B5, 48 h. Put shortly: as §1
The test system of data set [3] is MCF7. Put plainly: Anticlonogenic activity against human MCF7 cells at 0.39 to 1.5 uM after 12 hrs by crystal violet staining based assay. The data set is classed as functional, cell-based. Put shortly:
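Clonogenic assay: 1000 cells/well seeded, treated after overnight attachment for 12 h, then medium replaced and cells grown until control colonies were large enough; colonies stained with crystal violet.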

Data set [4] has as its system CAMA-1. The data set is described as follows: Antiproliferative activity against human CAMA1 cells assessed as compound concentration required to show complete inhibition of cell viability up to 96 hrs by SRB assay. The class given is functional.
Data set [5] deals with 184B5. Put plainly: Antiproliferative activity against human 184B5 cells at 1 to 2 uM up to 96 hrs by SRB assay. The note with it: 184b5, 96 h. The data set is classed as cell-based.
Data set [6] concerns MCF7. Put plainly: Cell cycle arrest in human MCF7 cells assessed as accumulation at sub-G1 phase at 2 uM after 48 hrs by propidium iodide staining based flow cytometry. The data set is classed as functional. Put shortly: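 MCF7, MDA-MB231 and non-cancer 184B5 breast cells exposed to 2 μM for 48 h, then cell-cycle analysis by flow cytometry; duplicates, repeated three times.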

The test system of data set [7] is MCF7. Put plainly: Cell cycle arrest in human MCF7 cells assessed as DNA content at 2 uM after 24 hrs by BrdU incorporation assay (reference value: 32.9%). The data set is classed as functional. Background: Incorporation of labelled thymidine or its analogues reports DNA synthesis.
Data set [8] relates to MCF7. The data set is described as follows: Cell cycle arrest in human MCF7 cells assessed as DNA content at 2 uM after 48 hrs by BrdU incorporation assay (reference value: 29.4%). The class given is functional.
Data set [9] deals with 184B5. Put plainly: Inhibition of DNA replication in human 184B5 cells assessed as EdU incorporation at 2 uM pretreated for 48 hrs followed by EdU addition at final 45 mins of 48 hrs incubation time (reference value: 55%). Further details: scale not given: the % may be the effect or the level left. The data set is classed as cell-based. Conditions: 184b5, 48 h.
The test system of data set [10] is MCF7. Put plainly: Effect on Cyclin-D protein expression in human MCF7 cells at 2 uM after 24 to 72 hrs by Western blot method. The data set is classed as functional, cell-based. In general terms: In western blotting, separated proteins are transferred to a membrane and probed.
Data set [11] addresses Serine/threonine-protein kinase mTOR (Homo sapiens) (UniProt P42345). Put plainly: Inhibition of mTOR pathway in human MCF7 cells assessed as reduction in 4EBP1 phosphorylation at Thr37/Thr46 residues at 2 uM after 6 hrs by Western blot method. The data set is classed as cell-based.
A short description of data set [12]: Selectivity index, ratio of compound concentration for cell killing activity in human MCF10A cells to compound concentration for cell killing activity in human MDA-MB-453 cells. The data set is classed as toxicity, cell-based. The note with it: MCF10A cells versus MDA-MB-453 cells, read-out: Selectivity Index.
Data set [13] can be described thus: Selectivity index, ratio of compound concentration for cell killing activity in human 184B5 cells to compound concentration for cell killing activity in human BT20 cells. The data set is classed as toxicity, cell-based. The note with it: 184B5 cells versus BT20 cells, read-out: Selectivity Index.
A short description of data set [14]: Selectivity index, ratio of compound concentration for cell killing activity in human 184B5 cells to compound concentration for cell killing activity in human BT474 cells. The note with it: 184B5 cells versus BT474 cells, read-out: Selectivity Index. The class given is toxicity, cell-based.
Data set [15] in a line: Selectivity index, ratio of compound concentration for cell killing activity in human 184B5 cells to compound concentration for cell killing activity in human SK-BR-3 cells. The data set is classed as toxicity, cell-based. Conditions: 184B5 cells versus SK-BR-3 cells, read-out: Selectivity Index.
The nature of data set [16]: Selectivity index, ratio of compound concentration for cell killing activity in human 184B5 cells to compound concentration for cell killing activity in human CAMA1 cells. The data set is classed as toxicity, cell-based. The note with it: 184B5 cells versus CAMA1 cells, read-out: Selectivity Index.

As a reminder, the IC50 is the concentration that gives 50% inhibition. `COc1ccc2nc3cc(Cl)ccc3c(NCCCN3C(=O)CCSC3c3cccs3)c2c1` (stereo unspecified): the IC50 in data set [1] was determined as 1.73 µM; in data set [2] it was 4.96 µM. For the same molecule, the result in data set [3] and in [6] was Active. Moreover, the Activity in data set [4] is 2 µM; in data set [5], “Non-Toxic”; in [7], 0.7%; in data set [8], 0.9%; in data set [9], 52%. Besides, the result in data set [10] was inactive. The inhibition entry in data set [11] was “Active”. Besides, the selectivity ratio in data set [12], in data set [13], in data set [14], in data set [15] and in data set [16] was 3 to 6 each time.
